# Compounds with a hit are over-represented: about 2.9% of the library has one in this group of screens.
# CRFBP-R2 block: antagonists of CRF-binding protein/CRF-R2 receptor complex. HEK293 CRF-R2/CRF-BP, CRF-induced calcium fluorescence. inhibition, % at 11.8 µM. 350,000 compounds, 0.59% hits. AID 588475;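 active = inhibition of the ligand-induced calcium signal above about 50% at the single tested concentration, limit read from the data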
# NRP1-CendR mod: alters CendR peptide binding to human NRP-1; FAM-RPARPAR peptide binding to NRP-1, fluorescence polarization; 360,000 compounds, 0.85% hits; inhibition, % at 25 µM; O14786;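 active = inhibition or corrected inhibition above about 18%, plus a signal ratio from 0.5 to 1.5, limit read from the data, passing the limit was not always enough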
# DDE Tn7 FP inh: DD(E)-Tn7 binding inhibition, primary FP screen. inhibition, % at 8.3 µM. AID 720508. 370,000 compounds, 0.13% hits. FP displacement of FITC-Tn7 peptide from fibrin DD(E); 0% = median of compound wells per plate;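 active = inhibition above the mean of compounds falling within the control limits plus 3 SD of them, cut at about 14% in these data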;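 note: 0% = plate median of compound wells and 100% = 10 µM Aha-Tn7 peptide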
#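 Assay system: Fibrin-DD(E) protein isolated from polymerized human fibrin clots; read-out basis: percent inhibition; medium: Tris/NaCl/CaCl2 buffer, pH 7.8; signal: FP measurement; incubation: 10 min plus 3 h, room temperature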
# CRFBP-R2 agonist: agonists of human CRF-binding protein/CRF-R2 receptor complex. HEK293 CRF-R2/CRF-BP, calcium dye fluorescence (FLIPR); percent of saturating CRF peptide response. activation, % at 13.2 µM. 350,000 compounds, 0.46% hits. AID 588473;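 active = activation of at least 50%, plus an integration ratio under a set limit after plate pattern correction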;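 note: plate controls were neutral control wells without compound for no effect and CRF at EC100 for full effect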
# proKLK7 act: activates the human kallikrein-7 zymogen | 370,000 compounds, 0.9% hits | purified proKLK7, EDANS-DABCYL substrate fluorescence; 100% is mature enzyme control, 0% vehicle | P49862 | activation, % at 7 µM;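 active = activation above the mean of all tested compounds plus 3 SD, computed per campaign excluding outliers beyond control limits, cut at about 13% in these data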
# Target sequence (P49862 whole entry, looked up): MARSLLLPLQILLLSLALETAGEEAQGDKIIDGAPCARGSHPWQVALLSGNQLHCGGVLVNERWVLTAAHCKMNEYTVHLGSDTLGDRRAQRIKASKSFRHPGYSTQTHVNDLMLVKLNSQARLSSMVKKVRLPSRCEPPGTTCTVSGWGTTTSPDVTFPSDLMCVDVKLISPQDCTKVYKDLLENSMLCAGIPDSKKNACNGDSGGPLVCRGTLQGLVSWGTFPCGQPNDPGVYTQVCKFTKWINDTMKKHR
# Tn6 DDE FP: disrupts Tn6 cyclic peptide binding to fibrin D-Dimer-E complex; P02675; Fibrin DD(E) TRITC-Tn6 fluorescence polarization displacement; inhibition, % at 8.3 µM; 370,000 compounds, 0.21% hits; AID 720509;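 active = inhibition above a per-campaign cutoff: mean of compounds within control limits plus 3 SD, cut at about 15% in these data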;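 note: 0% = median of all compound wells on the plate and 100% = blocking peptide control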
# Active calls of the source: *; x = not tested or not shown.
SMILES,CRFBP-R2 block,NRP1-CendR mod,DDE Tn7 FP inh,CRFBP-R2 agonist,proKLK7 act,Tn6 DDE FP
COc1ccc(Cc2[nH]n3c(=O)cc(C(C)C)nc3c2-c2ccccc2)cc1,31,18*,-10,31,0,-6
O=C(O)[C@@H]1CCCN(S(=O)(=O)c2cccc3cccnc23)C1,-4,26*,-4,0,-1,-5
C[C@H](CO)N1C[C@H](C)[C@@H](CN(C)C(=O)Nc2ccc3c(c2)OCO3)Oc2ccc(NS(=O)(=O)c3ccc(F)cc3)cc2C1=O,-9,8,-4,-2,1,8
Cc1cccn2c(=O)c3cc(C(=O)NC4CCCC4)c(=N)n(C4CCCCC4)c3nc12,24,0,-8,3,-7,0
O=C(c1cn[nH]c1)N1CCc2c([nH]c3ccccc23)C1c1c(F)cccc1Cl (stereo not drawn),-89,40*,-3,21,1,1
O=C(O)c1cc2c(s1)-c1ccccc1CC2,-3,-2,8,0,5,-1
COc1cc(/C=C2\SC(=O)N(c3cccc(Cl)c3)C2=O)cc([N+](=O)[O-])c1O,54*,-7,2,-6,0,3
O=c1oc2ccc3ccccc3c2cc1-c1nnc(-c2ccccc2)o1,61*,-22,9,2,-17,-1
O=C(N[C@H](C(=O)N1CCC[C@H]1C(=O)NCCc1ccccc1Cl)c1ccccc1)c1ccco1,x,x,8,x,0,-8
CSCCC(NC(=O)c1ccc(Cl)cc1Cl)C(=O)NCC(c1cccs1)N(C)C (stereo not drawn),-6,26*,-5,-2,0,0
O=C(NCC1CCCO1)C1CCCN1C(=O)NC1CCCCC1 (stereo not drawn),53*,11,-4,-4,1,-2
CCCCOc1ccc(S(=O)(=O)N2CCN(C)CC2)cc1,4,26*,11,-2,0,3
C=CCN1C(=O)/C(=C/c2ccc(O)cc2)S/C1=N/c1nccs1,-73,-151,-16,65*,0,-10
CC(C)C[C@@H](CNCC(=O)[C@H](Cc1c[nH]c2ccccc12)NC(=O)c1[nH]cnc1C(=O)N[C@@H](C)CN)NC(=O)c1nc[nH]c1C(=O)N[C@@H](Cc1ccccc1)C(=O)O,-5,3,10,-1,1,0
O=C(NCCCN1CCCCCC1)C1CC(=O)N(CCc2ccccc2)C1 (stereo not drawn),11,23*,0,3,0,-1
Cc1ccnc(N/C=C(\C#N)c2nc(-c3cccc(Br)c3)cs2)c1,-250,130,0,237*,-7,0
Cc1nc2ccc(S(=O)(=O)NCC(=O)NCc3ccccc3Cl)cc2s1,x,x,-1,x,0,-4
O=C(C(=O)N1CCC(CNC(=O)c2sc3ccccc3c2Cl)CC1)c1cccs1,x,x,-1,x,1,-3
Cc1ccc(-c2cc(C(=O)N/N=C/c3cccnc3)c3ccccc3n2)cc1C,-7,26*,0,1,-8,-8
CC(=O)NN1C(=O)c2ccccc2NC1c1cccc([N+](=O)[O-])c1 (stereo not drawn),-7,-7,-7,0,0,4
Nc1nc(Nc2ccccc2Cl)cc(=O)[nH]1,100*,12,-6,0,0,11
CN1CC(c2ccccc2)C2(SC(=S)N(Cc3ccco3)C2=O)C12C(=O)Nc1ccccc12 (stereo not drawn),33,5,15*,0,0,2
O=C(NCCN1CCN(C(=O)c2cccc(OC(F)F)c2)CC1)c1cccc(OC(F)F)c1,19,22*,3,-2,1,6
Nc1ncn(C23CC4CC(CC(C4)C2)C3)n1,16,-15,1,0,0,13
CCOC(=O)NN1C(=O)c2ccccc2NC1c1ccccn1 (stereo not drawn),-1,14,-3,0,10,5
SMILES,CRFBP-R2 block,NRP1-CendR mod,DDE Tn7 FP inh,CRFBP-R2 agonist,proKLK7 act,Tn6 DDE FP
O=C(/C=C/c1ccc(O)c(O)c1)c1ccc(S(=O)(=O)N2CCCCCC2)cc1,-33,22*,-10,-1,0,0
COc1ccc(-c2cc(C(=O)O)nc3ccc4ccccc4c23)cc1OC,58*,-1,9,-1,3,2
CCCCCn1nc(-c2ccccc2)c2nc3ccccc3nc21,-256,134,-3,176*,0,-3
O=C1C=C(O)c2c(O)cc(O)c(O)c2C1=O,0,47,2,7,0,2
CCOC(=O)[C@]12CCCCC/C=C\1N(Cc1ccc(OC)cc1)C(=O)[C@H]2CC(=O)NCc1cccs1,x,x,3,x,1,8
CCOC(=O)c1c(N)sc(C(=O)N2CCCCC2)c1C,61*,-9,1,0,0,-3
Cc1ccccc1C(=O)Nc1scc(-c2ccc(Br)cc2)c1C(=O)O,68*,-15,-1,-1,0,-1
O=C(CNC(=O)c1ccc(Br)cc1)NCC(=O)OCC(=O)c1ccc(F)cc1,3,26*,-2,-1,0,-7
COC(=O)C1=C(C)N(CCCC(=O)O)C(=O)NC1c1ccc(OC)cc1 (stereo not drawn),-7,12,3,3,0,-8
COc1ccc(/C=C/C(O)=C2/C(=O)N(C)C3(C)CC2c2ccccc2O3)cc1 (stereo not drawn),-10,-2,-3,0,0,-5
Cc1ccc(C)c(NC(=O)c2cccc3c2-c2ccccc2C3=O)c1,x,x,10,x,0,6
Cc1cc2oc(=O)cc(-c3cc4ccccc4o3)c2cc1O,-8,22,0,1,-1,-4
CC1=CC(C)(C(Cl)(Cl)Cl)C(C)=CC1=NO (stereo not drawn),57*,-9,4,0,1,0
CC(=O)Nc1ccc(-c2ccnc3c2CC(C(=O)Nc2cccc(C(C)=O)c2)O3)cc1 (stereo not drawn),x,-1,-4,x,1,-5
CC1CCCCN1S(=O)(=O)c1ccc(N(C(=O)c2cnccn2)C(C(=O)NC2CCCCC2)c2cccs2)cc1 (stereo not drawn),-18,28*,3,0,1,-5
CN1C2=N[C@@H](c3ccc4ccccc4c3)CC(=O)N2/C(=C\c2ccccc2)[C@H]1c1ccccc1,x,x,-2,x,x,-1
COc1ccc(C)cc1NC(=O)N1CCCc2ccccc21,53*,-8,2,2,0,0
Clc1ccc(N=c2ssnc2Cl)cc1,43,-3,0,67*,0,6
C=CCN1[C@H](CC(C)C)COc2cc(N3CCSCC3)ccc2S1(=O)=O,x,x,-2,x,1,0
NC(=O)c1ccccc1N=Cc1cccnc1,5,33*,2,0,7,-3
Cc1ccc2c(c1)/C(=N/OC(=O)c1ccc(F)cc1)CCS2,-4,4,7,4,-1,8
Cc1[nH]c(=O)[nH]c(=O)c1S(=O)(=O)N1CCCC(C(=O)N2CCN(c3ccccc3Cl)CC2)C1 (stereo not drawn),74*,5,x,-3,x,x
Cc1ccc(S(=O)(=O)N(C)C)cc1NC(=O)COC(=O)c1ccc2c(c1)OCO2,-1,37*,-10,-4,0,-2
COc1ccc(CN(C(=O)c2ccc(C)cc2)C2CCS(=O)(=O)C2)cc1 (stereo not drawn),64*,1,1,0,0,-2

# From PubChem BioAssay
